Results pooled from the literature.
Lines come from different studies, so protocols differ.
Target: G protein-coupled receptor kinase 6 (GRK6, Homo sapiens, UniProt P43250)

CCCOc1ccc(OC)c(F)c1C(=O)c1ccc(C(=O)N[C@@H]2CNC[C@H]2NC(=O)c2ccc3[nH]ncc3c2)cc1 — remaining activity (enzyme activity; inhibitor; 10 µM): 104%
O=C1NC(=O)c2cc(Nc3ccc(F)cc3)c(Nc3ccc(F)cc3)cc21 — remaining signal (cell-free assay; 0.5 µM): 98.7%
CC(C)(C)c1nc2c(s1)c1nc(N)ncc1c1ccc(NS(=O)(=O)c3c(F)cccc3F)c(F)c12 — remaining activity (enzyme activity; inhibitor; radiometric; 1 µM): 76%
Cc1sc(C(=O)NC2COC2)cc1-n1cc(NC(=O)Nc2c(F)cccc2Cl)cn1 — remaining activity (enzyme activity; inhibitor; 10 µM): 91.5%
CCN(CC)CCNC(=O)c1c(C)[nH]c(/C=C2\C(=O)Nc3ccc(F)cc32)c1C — inhibition (enzyme activity; inhibitor; 10 µM): 73%
Cc1ccc(NC(=O)c2ccc(C)c(C(F)(F)F)c2)cc1C#Cc1nn(C2CCC(O)CC2)c2ncnc(N)c12 (stereo not drawn) — remaining signal (cell-free assay; 10 µM): 100%
CCCS(=O)(=O)Nc1ccc(F)c(C(=O)c2c[nH]c3ncc(-c4ccc(Cl)cc4)cc23)c1F — inhibition (enzyme activity; inhibitor; 1 µM): < 10%
Cc1ccc(Nc2nccc(N(C)c3ccc4c(C)n(C)nc4c3)n2)cc1S(N)(=O)=O — inhibition (enzyme activity; inhibitor; 10 µM): 2%
CCN(CC)c1ccc(C2=NNC(=O)CC2C)cc1[N+](=O)[O-] (stereo not drawn) — remaining activity (enzyme activity; inhibitor; 10 µM): 105%
CN1CC(Oc2cnc(C#N)cc2-c2ccn3nc(NC(=O)C4CC4)cc3c2)C1 — inhibition (enzyme activity; inhibitor; 1 µM): 9%
CNC(=O)c1cc(Oc2ccc(NC(=O)Nc3ccc(Cl)c(C(F)(F)F)c3)cc2)ccn1 — inhibition (enzyme activity; inhibitor; 0.3 µM): 2%
COc1cc2ncnc(Nc3ccc(Oc4ccccc4)cc3C)c2cc1OC — inhibition (enzyme activity; inhibitor; 1 µM): 0%
